Data reported in ChEMBL document CHEMBL4368925, “Design, synthesis, and screening of novel ursolic acid derivatives as potential anti-cancer agents that target the HIF-1α pathway” (Bioorg Med Chem Lett, 2019).

The molecules below were run on Hep 3B2 (assay: Cytotoxicity against human Hep3B cells assessed as reduction in cell viability after 24 hrs in normoxic condition by MTT assay).
Assay type: cell-based
Procedure, shortened: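 Hep3B viability by MTT assay after 24 h compound treatment under normoxia; table values are means, n=3.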
C[C@H]1[C@H](C)CC[C@]2(C(=O)O)CC[C@]3(C)C(=CC[C@@H]4[C@@]5(C)CC(=C\c6c(Cl)cccc6Cl)/C(=N\NC(=N)N)C(C)(C)[C@@H]5CC[C@]43C)[C@H]12 gave an IC50 of over 100 µM.
With C[C@H]1[C@H](C)CC[C@]2(C(=O)OCc3cccc(Cl)c3)CC[C@]3(C)C(=CC[C@@H]4[C@@]5(C)CC/C(=N\NC(=N)N)C(C)(C)[C@@H]5CC[C@]43C)[C@H]12 the IC50 was 34.1 µM.
Molecule C[C@H]1[C@H](C)CC[C@]2(C(=O)OCc3ccc(Cl)cc3Cl)CC[C@]3(C)C(=CC[C@@H]4[C@@]5(C)CC/C(=N\NC(=N)N)C(C)(C)[C@@H]5CC[C@]43C)[C@H]12 has an IC50 of over 100 µM.
Molecule C[C@H]1[C@H](C)CC[C@]2(C(=O)O)CC[C@]3(C)C(=CC[C@@H]4[C@@]5(C)CC[C@H](O)C(C)(C)[C@@H]5CC[C@]43C)[C@H]12 [URSOLIC ACID] has an IC50 of 23.8 µM.
CCCCCOC(=O)[C@]12CC[C@@H](C)[C@H](C)[C@H]1C1=CC[C@@H]3[C@@]4(C)CC/C(=N\NC(=N)N)C(C)(C)[C@@H]4CC[C@@]3(C)[C@]1(C)CC2 showed an IC50 of 22 µM.
With C[C@H]1[C@H](C)CC[C@]2(C(=O)OCc3c(Cl)cccc3Cl)CC[C@]3(C)C(=CC[C@@H]4[C@@]5(C)CC/C(=N\NC(=N)N)C(C)(C)[C@@H]5CC[C@]43C)[C@H]12 the IC50 was 22.3 µM.
With CCOC(=O)[C@]12CC[C@@H](C)[C@H](C)[C@H]1C1=CC[C@@H]3[C@@]4(C)CC/C(=N\NC(=N)N)C(C)(C)[C@@H]4CC[C@@]3(C)[C@]1(C)CC2 the IC50 was 6 µM.
C[C@H]1[C@H](C)CC[C@]2(C(=O)O)CC[C@]3(C)C(=CC[C@@H]4[C@@]5(C)CC(=C\c6cccc(F)c6)/C(=N\NC(=N)N)C(C)(C)[C@@H]5CC[C@]43C)[C@H]12 was tested, and the IC50 was 10.5 µM.
With C[C@H]1[C@H](C)CC[C@]2(C(=O)O)CC[C@]3(C)C(=CC[C@@H]4[C@@]5(C)CC/C(=N\NC(N)=O)C(C)(C)[C@@H]5CC[C@]43C)[C@H]12 the IC50 was 69.8 µM.
In the case of C[C@H]1[C@H](C)CC[C@]2(C(=O)O)CC[C@]3(C)C(=CC[C@@H]4[C@@]5(C)CC(=C\c6ccccc6Cl)/C(=N\NC(=N)N)C(C)(C)[C@@H]5CC[C@]43C)[C@H]12, the IC50 is reported as over 100 µM.
C[C@H]1[C@H](C)CC[C@]2(C(=O)O)CC[C@]3(C)C(=CC[C@@H]4[C@@]5(C)CC(=C\c6cccs6)/C(=N\NC(=N)N)C(C)(C)[C@@H]5CC[C@]43C)[C@H]12 showed an IC50 of over 100 µM.
Work on Cc1ccc(COC(=O)[C@]23CC[C@@H](C)[C@H](C)[C@H]2C2=CC[C@@H]4[C@@]5(C)CC/C(=N\NC(=N)N)C(C)(C)[C@@H]5CC[C@@]4(C)[C@]2(C)CC3)cc1 yielded an IC50 of 18 µM.
C[C@H]1[C@H](C)CC[C@]2(C(=O)OCc3ccc(Cl)cc3)CC[C@]3(C)C(=CC[C@@H]4[C@@]5(C)CC/C(=N\NC(=N)N)C(C)(C)[C@@H]5CC[C@]43C)[C@H]12 gave an IC50 of 32.1 µM.
C[C@H]1[C@H](C)CC[C@]2(C(=O)O)CC[C@]3(C)C(=CC[C@@H]4[C@@]5(C)CC(=C\c6ccc(F)cc6)/C(=N\NC(=N)N)C(C)(C)[C@@H]5CC[C@]43C)[C@H]12 showed an IC50 of over 100 µM.
C[C@H]1[C@H](C)CC[C@]2(C(=O)O)CC[C@]3(C)C(=CC[C@@H]4[C@@]5(C)CC(=C\c6ccc(Cl)cc6Cl)/C(=N\NC(=N)N)C(C)(C)[C@@H]5CC[C@]43C)[C@H]12 showed an IC50 of over 100 µM.
Work on C[C@H]1[C@H](C)CC[C@]2(C(=O)O)CC[C@]3(C)C(=CC[C@@H]4[C@@]5(C)CC(=C\c6cccc(Br)c6)/C(=N\NC(=N)N)C(C)(C)[C@@H]5CC[C@]43C)[C@H]12 yielded an IC50 of over 100 µM.
Molecule C[C@H]1[C@H](C)CC[C@]2(C(=O)O)CC[C@]3(C)C(=CC[C@@H]4[C@@]5(C)CC(=C\c6cccc(Cl)c6)/C(=N\NC(=N)N)C(C)(C)[C@@H]5CC[C@]43C)[C@H]12 has an IC50 of over 100 µM.
C[C@H]1[C@H](C)CC[C@]2(C(=O)OCc3ccc(F)cc3)CC[C@]3(C)C(=CC[C@@H]4[C@@]5(C)CC/C(=N\NC(=N)N)C(C)(C)[C@@H]5CC[C@]43C)[C@H]12 gave an IC50 of 12.9 µM.
In the case of C[C@H]1[C@H](C)CC[C@]2(C(=O)O)CC[C@]3(C)C(=CC[C@@H]4[C@@]5(C)CC/C(=N\NC(=N)N)C(C)(C)[C@@H]5CC[C@]43C)[C@H]12, the IC50 is reported as over 100 µM.
C[C@H]1[C@H](C)CC[C@]2(C(=O)O)CC[C@]3(C)C(=CC[C@@H]4[C@@]5(C)CC(=C\c6ccccc6F)/C(=N\NC(=N)N)C(C)(C)[C@@H]5CC[C@]43C)[C@H]12 gave an IC50 of over 100 µM.
C[C@H]1[C@H](C)CC[C@]2(C(=O)O)CC[C@]3(C)C(=CC[C@@H]4[C@@]5(C)CC(=C\c6ccco6)/C(=N\NC(=N)N)C(C)(C)[C@@H]5CC[C@]43C)[C@H]12 showed an IC50 of over 100 µM.
C[C@H]1[C@H](C)CC[C@]2(C(=O)O)CC[C@]3(C)C(=CC[C@@H]4[C@@]5(C)CC(=C\c6ccccc6)/C(=N\NC(=N)N)C(C)(C)[C@@H]5CC[C@]43C)[C@H]12 gave an IC50 of over 100 µM.
Molecule C[C@H]1[C@H](C)CC[C@]2(C(=O)O)CC[C@]3(C)C(=CC[C@@H]4[C@@]5(C)CC(=C\c6ccccc6Br)/C(=N\NC(=N)N)C(C)(C)[C@@H]5CC[C@]43C)[C@H]12 has an IC50 of over 100 µM.
C[C@H]1[C@H](C)CC[C@]2(C(=O)O)CC[C@]3(C)C(=CC[C@@H]4[C@@]5(C)CC/C(=N\NC(N)=S)C(C)(C)[C@@H]5CC[C@]43C)[C@H]12 showed an IC50 of over 100 µM.
C[C@H]1[C@H](C)CC[C@]2(C(=O)O)CC[C@]3(C)C(=CC[C@@H]4[C@@]5(C)CC(=C\c6cccc7ccccc67)/C(=N\NC(=N)N)C(C)(C)[C@@H]5CC[C@]43C)[C@H]12 was tested, and the IC50 was over 100 µM.
Molecule Cc1ccc(/C=C2\C[C@]3(C)[C@H]4CC=C5[C@@H]6[C@@H](C)[C@H](C)CC[C@]6(C(=O)O)CC[C@@]5(C)[C@]4(C)CC[C@H]3C(C)(C)\C2=N\NC(=N)N)cc1 has an IC50 of over 100 µM.
For C[C@H]1[C@H](C)CC[C@]2(C(=O)O)CC[C@]3(C)C(=CC[C@@H]4[C@@]5(C)CC(=C\c6ccc([N+](=O)[O-])cc6)/C(=N\NC(=N)N)C(C)(C)[C@@H]5CC[C@]43C)[C@H]12, the IC50 was over 100 µM.
With COC(=O)[C@]12CC[C@@H](C)[C@H](C)[C@H]1C1=CC[C@@H]3[C@@]4(C)CC/C(=N\NC(=N)N)C(C)(C)[C@@H]4CC[C@@]3(C)[C@]1(C)CC2 the IC50 was over 100 µM.
